For one compound, Activity, viability and IC50 results are on record in ChEMBL document CHEMBL4316598, “Synthesis, antiproliferative and apoptosis induction potential activities of novel bis(indolyl)hydrazide-hydrazone derivatives” (Bioorg Med Chem, 2019).

The target in assay [1] is T1, c-Jun N-terminal kinase, JNK (Homo sapiens) (UniProt P45983+P53779+P45984). The assay can be described thus: Activation of JNK phosphorylation in human HeLa cells assessed as increase in ratio of phosphorylated JNK to total JNK level at 5 uM by ELISA. It counts as cell-based. An outline of the steps: (§1)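 Cell-based ELISA: HeLa or MCF-7 cells (20×10^3/well) grown overnight at 37 °C, 5% CO2, treated with 5 μM, then fixed and blocked. Probed with rabbit anti-total and anti-phospho P38, JNK or ERK1/2 (1:100), then HRP anti-rabbit IgG. Result is the phospho/total ratio; inhibitor arms use […], […] or SP600125. n=3.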

In assay [2] the test system is MCF7. In words: Induction of ERK/MAPK signal transduction pathway in human MCF7 cells assessed as increase in c-jun level. It counts as cell-based.
Assay [3] has as its system MCF7. In words: Induction of caspase-dependent apoptosis in human MCF7 cells assessed as activation of caspase-7 at 1 to 3 uM after 24 hrs by Western blot analysis. In kind it is functional, cell-based. An outline of the steps:
(§2)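 Cells were treated at 1, 3 and 5 µM for 24 h at 37 °C. Lysis was in ice-cold Triton X-100 buffer with protease and phosphatase inhibitors; nuclear proteins were extracted separately. Protein was quantified by BCA. Lysates were separated by electrophoresis, transferred to nitrocellulose and blocked in non-fat milk for 1 h. Primary antibody was applied overnight at 4 °C and secondary for 1 h at 28 °C. Detection was by enhanced chemiluminescence.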
In general terms: A western blot detects proteins with antibodies after separation by electrophoresis.

Assay [4] deals with HeLa. In words: Induction of apoptosis in human HeLa cells assessed as early apoptotic cells at 1 uM after 8 hrs by annexin-V FITC/propidium iodide staining based flow cytometric analysis relative to control. It counts as functional. In short, it runs like this: (§3)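 Cells were grown in DMEM with 10% heat-inactivated FBS at 37 °C and 5% CO₂, then plated at 500,000 cells/well in 24-well plates. They were treated from a DMSO stock (DMSO ≤0.1%) for 8, 12 or 16 h. After a PBS wash, cells were resuspended in binding buffer (10 mM HEPES pH 7.4, 2.5 mM CaCl₂, 140 mM NaCl, 0.1% BSA), stained 40 min with FITC-annexin V, then with PI, and run on the flow cytometer immediately. Values are the mean of three independent experiments.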
On the technique in general: In flow cytometry, cells or beads pass a laser one at a time.

Assay [5] deals with HeLa. The assay can be described thus: Induction of apoptosis in human HeLa cells assessed as early apoptotic cells at 1 uM after 16 hrs by annexin-V FITC/propidium iodide staining based flow cytometric analysis relative to control. It counts as functional. An outline of the steps: as §3
In assay [6] the test system is HeLa. In words: Induction of apoptosis in human HeLa cells assessed as viable cells at 1 uM after 8 hrs by annexin-V FITC/propidium iodide staining based flow cytometric analysis relative to control. In kind it is functional. The conditions noted are these: read-out: Activity. In short, it runs like this: as §3
Assay [7] relates to MCF7. The assay can be described thus: Induction of ERK/MAPK signal transduction pathway in human MCF7 cells assessed as increase in p53 phosphorylation. It counts as cell-based.
The subject of assay [8] is MCF7. In words: Induction of apoptosis in human MCF7 cells assessed as necrotic cells at 1 uM after 12 hrs by annexin-V FITC/propidium iodide staining based flow cytometric analysis relative to control. It counts as functional. In short, it runs like this:
as §3

For assay [9], the system named is MCF7. The assay can be described thus: Induction of nitric oxide production in human MCF7 cells at 1 uM measured over 8 hrs by Griess reaction based assay relative to control. It counts as functional. In short, it runs like this:
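Cells seeded at 2×10^6 cells/well for 12 h, then exposed to 1, 5 and 10 μM compound for 8 h at 37 °C. Culture supernatant mixed with Griess reagent (0.002% N-1-naphthyl-ethylenediamine dihydrochloride, 0.5% sulfanilic acid, 14% glacial acetic acid). Nitrite read by absorbance at 550 nm and compared with vehicle group.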

For assay [10], the system named is MCF7. The assay can be described thus: Induction of apoptosis in human MCF7 cells assessed as change in Bid level at 1 to 3 uM after 24 hrs by Western blot analysis. It counts as functional, cell-based. An outline of the steps: as §2
Assay [11] relates to MCF7. In words: Induction of caspase-dependent apoptosis in human MCF7 cells assessed as activation of caspase-3 at 1 to 3 uM after 24 hrs by Western blot analysis. In kind it is functional, cell-based. An outline of the steps:
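Cleaved caspase-3 immunoblot. Cells were exposed at 1, 3 and 5 µM for 24 h at 37 °C, with paclitaxel 3 µM as positive control. Lysis was in ice-cold Triton X-100 buffer, and protein was measured by BCA. Lysates were separated by electrophoresis, transferred to nitrocellulose and blocked in milk. Primary antibody was applied overnight at 4 °C and secondary for 1 h at 28 °C. Detection was by enhanced chemiluminescence.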

Assay [12] addresses T1, c-Jun N-terminal kinase, JNK (Homo sapiens). The assay can be described thus: Activation of JNK phosphorylation in human MCF7 cells assessed as increase in ratio of phosphorylated JNK to total JNK level at 5 uM by ELISA. In kind it is cell-based. In short, it runs like this:
as §1
(In general: An ELISA detects its analyte on a solid surface through an enzyme-linked reagent.)

Assay [13] relates to MCF7. The assay can be described thus: Induction of ERK/MAPK signal transduction pathway in human MCF7 cells assessed as increase in c-fos level. It counts as cell-based.
Another assay deals with MDA-MB-231. In words: Cytotoxicity against human MDA-MB-231 cells assessed as reduction in cell viability after 4 hrs by MTT assay. It counts as functional, cell-based. In short, it runs like this: (§4)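 MTT: 10,000–20,000 cells/well attached for 16 h, then washed twice with serum-free RPMI. Treated with 1–200 µM for 4 h, 3 parallel runs per concentration. MTT added for 2 h; medium partly removed and isopropanol added. A590 read. Viability = (A treated − A doxorubicin)/(A medium − A doxorubicin)×100. Mean of three experiments, triplicate wells each.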

The target of assay [14] is Mitogen-activated protein kinase; ERK1/ERK2 (Homo sapiens) (UniProt P27361+P28482). In words: Induction of ERK/MAPK signal transduction pathway in human MCF7 cells assessed as increase ERK1/2 translocation. It counts as cell-based.
Sequence of Mitogen-activated protein kinase; ERK1/ERK2 (Homo sapiens) (P27361 whole entry, looked up): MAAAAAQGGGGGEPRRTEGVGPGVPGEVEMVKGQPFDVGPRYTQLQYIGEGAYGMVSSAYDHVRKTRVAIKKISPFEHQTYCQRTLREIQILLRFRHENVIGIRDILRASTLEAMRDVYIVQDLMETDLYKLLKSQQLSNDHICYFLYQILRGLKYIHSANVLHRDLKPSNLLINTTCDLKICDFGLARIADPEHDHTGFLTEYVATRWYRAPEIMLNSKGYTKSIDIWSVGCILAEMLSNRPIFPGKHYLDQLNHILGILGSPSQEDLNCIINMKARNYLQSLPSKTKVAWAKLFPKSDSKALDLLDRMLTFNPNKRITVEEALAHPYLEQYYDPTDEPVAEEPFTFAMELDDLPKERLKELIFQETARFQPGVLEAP
Sequence of Mitogen-activated protein kinase; ERK1/ERK2 (Homo sapiens) (P28482 whole entry, looked up): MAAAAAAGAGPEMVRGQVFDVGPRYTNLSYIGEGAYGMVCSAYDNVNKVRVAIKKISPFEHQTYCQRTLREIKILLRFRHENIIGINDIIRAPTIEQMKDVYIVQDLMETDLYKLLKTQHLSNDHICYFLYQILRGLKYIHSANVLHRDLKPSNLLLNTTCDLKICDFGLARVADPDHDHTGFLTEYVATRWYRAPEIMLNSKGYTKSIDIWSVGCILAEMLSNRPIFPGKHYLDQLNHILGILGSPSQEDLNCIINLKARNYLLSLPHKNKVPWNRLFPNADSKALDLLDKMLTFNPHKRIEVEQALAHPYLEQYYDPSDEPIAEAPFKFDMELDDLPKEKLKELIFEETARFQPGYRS
In assay [15] the test system is HeLa. The assay can be described thus: Induction of apoptosis in human HeLa cells assessed as increase in Mcl-1 short level at 1 to 3 uM after 24 hrs by Western blot analysis. It counts as functional, cell-based. An outline of the steps:
as §2

Assay [16] deals with MCF7. The assay can be described thus: Induction of ROS generation in human MCF7 cells at 5 uM after 12 hrs by CM-H2DCFDA staining-based FACS analysis. It counts as functional, cell-based. In short, it runs like this:
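CM-H2DCFDA ROS: HeLa or MCF-7 cells at 2×10^6/well in 6-well plates treated with 5 μM (final) for 12 or 24 h at 37 °C. Cells harvested, washed with PBS, stained with CM-H2DCFDA in PBS 30 min at 37 °C, washed with ice-cold PBS. Read by FACScan with 488 nm argon laser.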

The test system of assay [17] is MCF7. The assay can be described thus: Cytotoxicity against human MCF7 cells assessed as reduction in cell viability after 4 hrs by MTT assay. In kind it is functional, cell-based. In short, it runs like this:
as §4

Assay [18] has as its system HeLa. The assay can be described thus: Induction of apoptosis in human HeLa cells assessed as late apoptotic cells at 1 uM after 8 hrs by annexin-V FITC/propidium iodide staining based flow cytometric analysis relative to control. In kind it is functional. An outline of the steps: as §3
Assay [19] has as its system MCF7. In words: Induction of caspase-dependent apoptosis in human MCF7 cells assessed as activation of caspase-9 at 1 to 3 uM after 24 hrs by Western blot analysis. It counts as functional, cell-based. An outline of the steps: as §2
The target of assay [20] is T1, c-Jun N-terminal kinase, JNK (Homo sapiens). The assay can be described thus: Activation of JNK phosphorylation in human MCF7 cells assessed as increase in ratio of phosphorylated JNK to total JNK level at 5 uM in presence of JNK inhibitor SP600125 by ELISA. In kind it is cell-based. An outline of the steps: as §1
The test system of assay [21] is HeLa. In words: Induction of caspase-dependent apoptosis in human HeLa cells assessed as activation of caspase-7 at 1 to 3 uM after 24 hrs by Western blot analysis. In kind it is functional, cell-based. An outline of the steps: as §2

Molecules are shown by their SMILES. Active and inactive are the calls of the source. The calls are words filed in the database; no cut-off is given here.

In general, IC50 refers to the point on the concentration scale where inhibition reaches its midpoint. For the compound `Cn1cc(/C=N\NC(=O)c2cn(C)c3ccc(Br)cc23)c2ccccc21`, the result (in assay [1]; in the assay on MCF7 [2]; in the assay with MCF7 [7]; in assay [12]; with MCF7 [13]; in [14]) was Active. Also, the result with HeLa [15] and in the assay with MCF7 [16] was Active. Also, the outcome (in the assay on MCF7 [3]; in the assay with MCF7 [10]; with MCF7 [11]; in the assay on MCF7 [19]; in assay [20]; with HeLa [21]) was inactive. The Activity was 19.15% in the assay on HeLa [4]; 12.23% with HeLa [5]; 2.61% in the assay with MCF7 [8]; 32.1% in the assay on MCF7 [9]; “Dose-dependent effect” with MDA-MB-231; “Dose-dependent effect” with MCF7 [17]. Further, the Activity in the assay with HeLa [18] was 11.5%. Further, in the assay on HeLa [6], the viability at 1 µM is 68.8%. The IC50 in the assay on MDA-MB-231 (MDA-MB-231, 4 h) amounted to 5.49 µM; with MCF7 [17] (Homo sapiens, MCF7, 4 h, read-out: IC50), 1.19 µM.
